The values below come from article PMC4281708 (Cancer research, 2012).

Data set [1] concerns PSA and TMPRSS2 mRNA expression in VCaP cells. As to the kind of experiment: Quantitative RT-PCR of AR-regulated genes, VCaP. The class given is cell-based, human. As to conditions: 0.1 - 10μM eplerenone, 5 hours. The procedure, abridged: (§1)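 Cells held 24 h in phenol red-free medium with charcoal-stripped serum, then treated 5 h with test compound (0.1–10 µM) or 0.1nM R1881. After RNA extraction and cDNA synthesis, SYBR Green qPCR for PSA and TMPRSS2 used 50ng cDNA per reaction, each sample run in duplicate. Normalised to actin and GAPDH, relative to a reference sample (2^-ΔΔCt). 3 independent experiments, mean ± SEM.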

Another data set deals with W741C-AR. The data set is described as follows: PSA-ARE3-luc luciferase reporter assay in transfected PC-3 cells, W741C-AR. It counts as cell-based, human.
The next data set deals with VCaP cells. As to the kind of experiment: Cell viability. The class given is cell-based, human. Conditions: for proliferation of VCaP (WT-AR): 1 and 10μM, CSS, 7 days; for growth inhibition of VCaP cells stimulated by spironolactone: 0.1, 1 or 5μM abiraterone, 10μM bicalutamide or 10μM MDV3100, 7 days.
The subject of data set [2] is wild-type (WT)-AR. As to the kind of experiment: PSA-ARE3-luc luciferase reporter assay in transfected PC-3 cells, WT-AR. The class given is cell-based, human. As to conditions: compared to R1881. Background: Reporter assays use an easily measured gene product as a stand-in for the process of interest.
Another data set concerns LNCaP cells. As to the kind of experiment: Cell viability. It counts as cell-based, human. Conditions: for proliferation of hormone-stripped LNCaP (T877A-AR): 1 and 10μM, CSS, 7 days; for growth inhibition of LNCaP cells stimulated by eplerenone / growth inhibition of LNCaP cells stimulated by spironolactone: 0.1, 1 or 5μM abiraterone, 10μM bicalutamide or 10μM MDV3100, 7 days.

The conditions of data set [3]: 100mg eplerenone ref 6, cited from earlier work.
Data set [4] deals with wild-type (WT)-AR. Conditions: cited from earlier work.
In the next data set the test system is D879G-AR. The data set is described as follows: PSA-ARE3-luc luciferase reporter assay in transfected PC-3 cells, D879G-AR. It counts as cell-based, human. Conditions: compared to R1881. In a few lines:
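Human AR expression plasmid carrying the mutation (confirmed by sequencing) co-transfected with PSA-ARE3-luc reporter into PC-3 cells. Cells grown 30 h in phenol red-free RPMI 1640 with 10% charcoal-stripped serum, then exposed 16 h to test compound (DMSO ≤0.2%) with R1881 as reference agonist. Luminescence read after ONE Glo. Fold change vs DMSO control; EC50 by nonlinear regression; 3 independent experiments, 16 replicates.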

In data set [5] the test system is PSA and TMPRSS2 mRNA expression in LNCaP cells. The data set is described as follows: Quantitative RT-PCR of AR-regulated genes, LNCaP. The class given is cell-based, human. In a few lines:
as §1

The test system of data set [6] is castration-resistant prostate cancer (CRPC). As to conditions: 1000mg abiraterone daily ref 1, 2; cited from earlier work.
For a further data set, the target named is T1, LNCaP (T877A-AR) (Homo sapiens, UniProt P10275, T878A).
T1 sequence (P10275 1-920 T878A): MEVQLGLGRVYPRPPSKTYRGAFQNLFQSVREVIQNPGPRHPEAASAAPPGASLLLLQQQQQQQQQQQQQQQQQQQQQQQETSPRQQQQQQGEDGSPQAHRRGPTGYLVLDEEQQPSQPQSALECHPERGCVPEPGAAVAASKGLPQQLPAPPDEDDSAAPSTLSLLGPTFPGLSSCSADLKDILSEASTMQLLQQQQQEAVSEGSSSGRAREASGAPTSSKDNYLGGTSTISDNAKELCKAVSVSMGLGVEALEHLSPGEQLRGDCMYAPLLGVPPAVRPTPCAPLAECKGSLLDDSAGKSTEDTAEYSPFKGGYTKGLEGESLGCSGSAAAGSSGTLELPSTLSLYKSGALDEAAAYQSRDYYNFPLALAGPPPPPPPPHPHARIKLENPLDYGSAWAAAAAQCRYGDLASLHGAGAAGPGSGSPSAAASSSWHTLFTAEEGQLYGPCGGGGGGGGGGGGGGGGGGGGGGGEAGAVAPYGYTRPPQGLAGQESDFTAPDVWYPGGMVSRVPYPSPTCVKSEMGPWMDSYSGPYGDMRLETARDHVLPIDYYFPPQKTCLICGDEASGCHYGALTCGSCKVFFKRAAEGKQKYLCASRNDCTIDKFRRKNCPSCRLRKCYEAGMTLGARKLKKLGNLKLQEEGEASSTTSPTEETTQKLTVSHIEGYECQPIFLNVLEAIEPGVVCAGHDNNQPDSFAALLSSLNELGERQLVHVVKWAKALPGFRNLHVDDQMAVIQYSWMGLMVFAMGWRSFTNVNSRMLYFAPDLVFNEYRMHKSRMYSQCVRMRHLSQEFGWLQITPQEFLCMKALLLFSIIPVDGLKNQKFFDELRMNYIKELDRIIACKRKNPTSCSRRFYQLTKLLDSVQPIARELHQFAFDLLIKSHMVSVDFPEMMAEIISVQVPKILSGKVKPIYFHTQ
As to the kind of experiment: cell-based. The class given is binding.

Data set [7] has as its target T2, T877A-AR (Homo sapiens, UniProt P10275, T878A).
T2 sequence (P10275 1-920 T878A): T1 sequence (P10275 1-920 T878A)
The class given is cell-based.

The next data set concerns DU145. As to the kind of experiment: Cell proliferation, DU145. The class given is cell-based, human. Conditions: AR-negative prostate cancer cell line.
Data set [8] deals with WT or mutant AR (T877A, D879G, W741C, M749L, R629Q). As to the kind of experiment: ARE3-luciferase reporter assay in PC-3 cells, WT and mutant AR panel. The class given is cell-based, human.
For a further data set, the system named is PC-3. As to the kind of experiment: Cell proliferation, PC-3. Conditions: AR-negative prostate cancer cell line. It counts as cell-based, human.
For data set [9] the following is noted: patients ref 2; cited from earlier work.
A further data set is described as follows: Solubility in cell media. The class given is physicochemical. Conditions: plasma or biological fluid, kinetic from dmso stock.
Data set [10] relates to WT or mutant human AR (T877A, G142V, P533S, T575A, H874Y, R629Q). The data set is described as follows: GRE2-TATA-Luc reporter assay in COS-7 cells co-transfected with AR. It counts as cell-based.
The target of data set [11] is T2, T877A-AR. As to the kind of experiment: cell-based. The class given is binding.
A further data set concerns the target T3, WT-AR (Homo sapiens, UniProt P10275).
T3 sequence (P10275 1-920): T1 sequence (P10275 1-920 T878A) with A878T
As to the kind of experiment: cell-based. The class given is binding.

The subject of a further data set is AR. As to conditions: cited from earlier work.

The structures appear in SMILES notation. Substitutions are numbered along the chain they refer to. Entries after “also recorded” stand apart in the source; their conditions may differ. Where two headings read alike, the source gives them in different places. Bounds are passed on as bounds.

Consider `COC(=O)[C@@H]1CC2=CC(=O)CC[C@]2(C)[C@@]23O[C@@H]2C[C@@]2(C)[C@@H](CC[C@@]24CCC(=O)O4)[C@H]13` [eplerenone], for which the “expression of PSA and TMPRSS2 in VCaP” value in [1] was “not in VCaP”. Further, the “activation of W741C-AR” value in the data set on W741C-AR is “does not activate”. Further, the “proliferation of VCaP (WT-AR)” value with VCaP cells was “only spironolactone increased the proliferation”. For the same compound, the “activation of WT-AR” value in the data set on wild-type (WT)-AR [2] is “does not activate”. In addition, the “proliferation of hormone-stripped LNCaP (T877A-AR)” value in the data set on LNCaP cells is “increased proliferation”. Besides, the Cmax is 1720 ± 280 ng/mL in data set [3] and 4.2 µM in [3] (read-out: Cmax (equivalent)). In addition, the “binding and activation of wild-type (WT)-AR” value with wild-type (WT)-AR [4] is “did not bind and activate”. Also, the “activation of D879G-AR” value in the data set with D879G-AR is listed as “does not activate”. In data set [5] (0.1 - 10μM eplerenone, 5 hours), the “expression of PSA and TMPRSS2 in LNCaP” value is listed as “significantly increased expression”.

Consider `CNC(=O)c1ccc(N2C(=S)N(c3ccc(C#N)c(C(F)(F)F)c3)C(=O)C2(C)C)cc1F` [MDV3100], for which the “growth inhibition of VCaP cells stimulated by spironolactone” value in the data set on VCaP cells was “more profound inhibition”. Also, in the data set with LNCaP cells, the “growth inhibition of LNCaP cells stimulated by eplerenone” value is on record as “more profound inhibition” and the “growth inhibition of LNCaP cells stimulated by spironolactone” value was “more profound inhibition”. The “inhibition of induction of TMPRSS2 expression by eplerenone” value in data set [5] (LNCaP, 10μM eplerenone, 10μM MDV3100, 5 hours) is listed as “more significantly than bicalutamide or abiraterone”.

Regarding `C[C@@H]1C[C@H]2[C@@H]3CCC4=CC(=O)C=C[C@]4(C)[C@@]3(F)[C@@H](O)C[C@]2(C)[C@@]1(O)C(=O)CO` [dexamethasone], in the data set on wild-type (WT)-AR [2], the “activation of WT-AR” value was “do not activate”.

Regarding `C[C@]12CC[C@H](O)CC1=CC[C@@H]1[C@@H]2CC[C@]2(C)C(c3cccnc3)=CC[C@@H]12` [abiraterone], the “objective tumor responses, CRPC patients” value in [6] is given as “up to 60%”. The same compound showed an EC50 at LNCaP (T877A-AR) of 2.6 µM. Moreover, at T877A-AR [7], the “inhibition of activation of T877A-AR by 1μM eplerenone” value is listed as “significantly inhibited”. In the data set with DU145, the “inhibitory effect on proliferation of DU145” value is recorded as “No inhibitory effect was observed”. Moreover, the “inhibition of stimulated WT and mutant AR activity” value in data set [8] (0.1nM R1881, 16 hours) is reported as “dose-proportional inhibition”. Besides, in data set [8] (1μM abiraterone), the AR inhibition entry is reported as “up to 32%”. Also, the “increase in reporter-luciferase activity (agonistic activity) with WT-AR or any mutation tested” value in data set [8] (doses up to 25μM) was “did not observe an increase in reporter-luciferase activity; also recorded: no agonistic activity was observed”. For the same compound, the “growth inhibition of VCaP cells stimulated by spironolactone” value with VCaP cells was “dose-proportional growth inhibition”. In addition, the “doses with significant inhibition of proliferation of VCaP” value in the data set on VCaP cells (CSS with 0.1nM R1881, 7 days) was ≥ 5 µM. Also, in the data set with PC-3, the “inhibitory effect on proliferation of PC-3” value is reported as “No inhibitory effect was observed”. Moreover, the doses safely tolerated entry in [9] is listed as “at least 2000 mg daily”. Further, the solubility in the data set “Solubility in cell media” is > 25 µM. Moreover, the “inhibition of R629Q-AR” value in data set [10] (COS-7, 10nM DHT, compared with PC-3 ARE3-luciferase assay) is on record as “Higher concentrations of abiraterone were required”. In addition, the “inhibition of WT-AR, T877A-AR, G142V-AR, P533S-AR, T575A-AR and H874Y-AR” value in data set [10] (COS-7, activated by 10nM DHT for 24 hours, 0.1 - 5μM) is “dose-proportional inhibition”. This compound came in with an EC50 at T877A-AR [11] of 7.9 µM. For the same compound, in the data set on LNCaP cells, the “growth inhibition of LNCaP cells stimulated by eplerenone” value was “dose-proportional growth inhibition” and the “growth inhibition of LNCaP cells stimulated by spironolactone” value is reported as “dose-proportional growth inhibition”. Besides, the “doses with significant inhibition of proliferation of LNCaP” value in the data set on LNCaP cells (CSS with 0.1nM R1881, 7 days) is ≥ 5 µM. This compound displayed an EC50 on WT-AR of 13.4 µM. The “regulation of PSA and TMPRSS2 in LNCaP cells treated with abiraterone” value in [5] (5μM abiraterone, 0.1nM R1881, 5 hours) was “down-regulation”. Also, in the data set on AR, the “binding to the AR” value is recorded as “failed to identify binding” and the “effect on AR levels” value is “dose-dependent decrease in AR levels”.

For `CC(=O)S[C@@H]1CC2=CC(=O)CC[C@]2(C)[C@H]2CC[C@@]3(C)[C@@H](CC[C@@]34CCC(=O)O4)[C@H]12` [spironolactone], in the data set with VCaP cells, the “proliferation of VCaP (WT-AR)” value was “increased the proliferation”. Also, in the data set on wild-type (WT)-AR [2], the “activation of WT-AR” value is recorded as “activates”. For the same compound, in the data set on LNCaP cells, the “proliferation of hormone-stripped LNCaP (T877A-AR)” value is “increased proliferation”. The “activation of D879G-AR” value with D879G-AR is listed as “activates”.

With `CC(O)(CS(=O)(=O)c1ccc(F)cc1)C(=O)Nc1ccc(C#N)c(C(F)(F)F)c1` (stereo not shown) [bicalutamide], the “activation of W741C-AR” value in the data set on W741C-AR is on record as “activated”.

Take `C[C@]12C=CC(=O)C=C1CC[C@@H]1[C@@H]2C(=O)C[C@@]2(C)[C@H]1CC[C@]2(O)C(=O)CO` [prednisone]: in the data set on wild-type (WT)-AR [2], the “activation of WT-AR” value is given as “do not activate”.

As a reminder, the Cmax is the peak of the concentration-time curve. The EC50 is the concentration needed to bring the measured effect to its halfway point. Read a low EC50 as higher potency in that assay. What is called solubility is the concentration that dissolves in the medium under given conditions. Higher therefore signals a readily soluble substance.
